Screening data as filed in PubChem.
Most compounds without a hit are left out; they make up all but 2.9% or so of the library.
UBC13 inh – inhibitors of human UBC13 polyubiquitin chain formation. P61088. inhibition, % at 20 µM. hit rate 0.47% among 330,000. TR-FRET; in the data active = inhibition above about 45%, passing the limit was not always enough
Target sequence (P61088 whole entry, looked up): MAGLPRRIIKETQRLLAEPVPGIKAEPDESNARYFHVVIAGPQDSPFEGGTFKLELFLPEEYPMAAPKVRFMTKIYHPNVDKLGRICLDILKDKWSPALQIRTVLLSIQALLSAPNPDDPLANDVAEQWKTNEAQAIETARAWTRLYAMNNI
PfG6PD inh – PfG6PD (Plasmodium falciparum) enzyme inhibition | PfGluPho enzyme, NADPH resazurin-diaphorase fluorescence | inhibition, % at 20 µM | hit rate 0.78% among 350,000;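 active = inhibition reaching at least a set limit at 20 µM in the primary screen, cut at about 59% in these data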
EBNA-1 inhibitor – blocks EBNA-1 binding to DNA; hit rate 0.34% among 300,000; inhibition, % at 14.8 µM; AID 1950; EBNA-1 DNA binding, fluorescence polarization; in the data active = inhibition above about 28%
Apaf1 inhib – human Apaf-1 inhibition. O14727. reconstituted apoptosome caspase-3 activity, DEVD-Rh110 fluorescence. inhibition, % at 20 µM. hit rate 0.71% among 330,000; active = inhibition of at least 40% at 20 µM
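Material: biochemical Apaf-1 apoptosome reconstitution. Medium: Hepes buffer, pH 7.5. Also added: cytochrome c activation, bis-DEVD rhodamine 110 substrate. Timing: 30 min compound preincubation, 50 min activation, room temperature. Measured by: rhodamine 110 fluorescence at Ex 480/Em 540 nm.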
M18AAP inhibitor – blocks P. falciparum M18 aspartyl aminopeptidase; recombinant PfM18AAP, H-Glu-NHMec fluorogenic cleavage; inhibition, % at 7.35 µM; hit rate 1.2% among 290,000; AID 1822;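 active = inhibition above the campaign mean inhibition over all tested compounds plus 3 SD, cut at about 28% in these data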
ZTA DNA inh – blocks Epstein-Barr virus ZTA, an EBNA-1 counter-screen | P03206 | ZTA-DNA binding, fluorescence polarization | inhibition, % at 11 µM | hit rate 0.15% among 320,000 | AID 2234; in the data active = inhibition above about 33%
Target sequence (P03206 whole entry, looked up): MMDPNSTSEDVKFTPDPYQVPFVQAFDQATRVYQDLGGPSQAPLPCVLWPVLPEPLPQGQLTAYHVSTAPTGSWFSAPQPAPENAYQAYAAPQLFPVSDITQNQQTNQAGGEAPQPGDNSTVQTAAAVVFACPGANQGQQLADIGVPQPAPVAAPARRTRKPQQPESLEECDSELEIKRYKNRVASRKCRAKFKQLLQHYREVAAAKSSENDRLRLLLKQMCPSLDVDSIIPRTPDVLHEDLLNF
Apaf-1 inh conf – Apaf-1 inhibition, single-dose confirmed. shares compounds with Apaf1 inhib. reconstituted apoptosome, caspase-3 DEVD-Rh110 fluorescence. inhibition, % at 20 µM. hit rate 25% among 1,800. AID 504614;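 active = mean inhibition of at least 40% at 20 µM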
Rh110 quench – interferes with Rh110 fluorescence, flagging false Apaf-1 inhibitors | shares compounds with Apaf1 inhib | Rh110 fluorescence interference, quenched caspase reaction | activation (fluorescence interference), % at 20 µM | 1,800 tested, under 10 active | AID 504615;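 active = signal rise of 40% or more at 20 µM, treated as a fluorescence artifact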
Apaf1 inh interf – shows fluorescence interference in the Apaf-1 inhibitor assay format. shares compounds with Apaf1 inhib. fluorescence interference counterscreen, Apaf-1 assay format. IC50, µM. 460 tested, under 10 active. AID 588538; call rule not given here
A number is an active result.

For Nc1ccc2cn[nH]c2c1 the results were UBC13 inh inactive, PfG6PD inh inactive, EBNA-1 inhibitor inactive, Apaf1 inhib 52, M18AAP inhibitor inactive, ZTA DNA inh inactive, Apaf-1 inh conf inactive and Rh110 quench inactive.
For CC1=CC2=NC(=O)/C(=C\c3cc(C)n(-c4ccccc4)c3C)C(=N)N2O1 the results were UBC13 inh inactive, PfG6PD inh inactive, EBNA-1 inhibitor inactive, Apaf1 inhib inactive, M18AAP inhibitor inactive and ZTA DNA inh inactive.
Cc1ccc(S(=O)(=O)N2CCC(C(=O)NNC(=O)c3ccccc3)CC2)cc1 was read as UBC13 inh inactive, PfG6PD inh inactive, EBNA-1 inhibitor inactive, Apaf1 inhib inactive, M18AAP inhibitor inactive and ZTA DNA inh inactive.
Screening O=C(c1ccccc1)c1ccc(OCC(O)CNCc2cccc(Cl)c2)cc1 (stereo unspecified) returned PfG6PD inh inactive and M18AAP inhibitor inactive.
Screening CSc1ccccc1NC(=O)COc1ccc2c(c1)OCO2 returned UBC13 inh inactive, PfG6PD inh inactive, Apaf1 inhib 45, Apaf-1 inh conf inactive and Rh110 quench inactive.
Screening CCCN(CC(=O)Nc1ccccc1OC)C(=O)CSc1ccc(Br)cc1C returned UBC13 inh inactive, PfG6PD inh inactive, Apaf1 inhib 57, ZTA DNA inh inactive, Apaf-1 inh conf 40, Rh110 quench inactive and Apaf1 inh interf inactive.
`COc1cccc(-c2nnc(SC(C(=O)c3c[nH]c4ccccc34)c3ccccc3)n2C)c1` (stereo unspecified) gave UBC13 inh inactive, PfG6PD inh inactive, EBNA-1 inhibitor inactive, Apaf1 inhib 43, M18AAP inhibitor inactive, ZTA DNA inh inactive, Apaf-1 inh conf inactive and Rh110 quench inactive.
`N#Cc1c(N2CCCCC2)nc(N)c2c(N)nc3c(c12)CC(c1ccccc1)O3` (stereo unspecified) gave UBC13 inh inactive, PfG6PD inh inactive, EBNA-1 inhibitor inactive, Apaf1 inhib 42, M18AAP inhibitor inactive, ZTA DNA inh inactive, Apaf-1 inh conf inactive and Rh110 quench inactive.
Screening Cn1c(=O)c2c(nc(CN3CCc4ccccc4C3)n2Cc2cccc(Cl)c2)n(C)c1=O returned UBC13 inh inactive, PfG6PD inh inactive, EBNA-1 inhibitor inactive, Apaf1 inhib 51, M18AAP inhibitor inactive, ZTA DNA inh inactive, Apaf-1 inh conf inactive and Rh110 quench inactive.
N#Cc1c2n(c3c(=O)n(CC(=O)c4ccc(Br)cc4)cnc13)CCCC2 was read as UBC13 inh inactive, PfG6PD inh inactive, EBNA-1 inhibitor inactive, Apaf1 inhib inactive, M18AAP inhibitor inactive and ZTA DNA inh inactive.
Screening Cc1ccc(NC(=O)NC(=O)CN2CCC(C(N)=O)CC2)c(C)c1 returned UBC13 inh inactive, PfG6PD inh inactive, Apaf1 inhib inactive and ZTA DNA inh inactive.
`O=C(O)c1cccc(-c2ccc(/C=c3/sc4nc5ccccc5n4c3=O)o2)c1` gave UBC13 inh inactive, PfG6PD inh inactive, EBNA-1 inhibitor inactive, Apaf1 inhib inactive, M18AAP inhibitor inactive and ZTA DNA inh inactive.
`O=C(Nc1ccccc1Cl)C1CC(=O)N(Cc2ccco2)C1` (stereo unspecified) gave UBC13 inh inactive, PfG6PD inh inactive, Apaf1 inhib inactive and ZTA DNA inh inactive.
CC1(C)N([O-])c2cc([N+](=O)[O-])ccc2[N+]1=O was read as UBC13 inh inactive, PfG6PD inh 70, EBNA-1 inhibitor inactive, Apaf1 inhib 66, M18AAP inhibitor inactive, ZTA DNA inh inactive, Apaf-1 inh conf 70, Rh110 quench inactive and Apaf1 inh interf inactive.
Screening CC(=O)c1ccc(NC2=C(N3CCOCC3)C(=O)c3ccccc3C2=O)cc1 returned UBC13 inh inactive, PfG6PD inh inactive, EBNA-1 inhibitor inactive, Apaf1 inhib 80, M18AAP inhibitor inactive, ZTA DNA inh inactive, Apaf-1 inh conf 46, Rh110 quench inactive and Apaf1 inh interf inactive.
Screening CCCN(CC(=O)Nc1ccccc1C)C(=O)CCCOc1ccc(Br)cc1 returned UBC13 inh inactive, PfG6PD inh inactive, Apaf1 inhib 53, ZTA DNA inh inactive, Apaf-1 inh conf 43, Rh110 quench inactive and Apaf1 inh interf inactive.
CCCN1CC=C2C(C#N)=C(N)C(C#N)(C#N)C(c3cccc(OC)c3OC)C2C1 (stereo unspecified) was read as UBC13 inh inactive, PfG6PD inh inactive, EBNA-1 inhibitor inactive, Apaf1 inhib inactive, M18AAP inhibitor inactive and ZTA DNA inh inactive.
COCCOC(=O)c1c(NC(=O)CNCc2ccco2)sc(C(N)=O)c1C was read as UBC13 inh inactive, PfG6PD inh inactive, EBNA-1 inhibitor inactive, Apaf1 inhib inactive, M18AAP inhibitor inactive and ZTA DNA inh inactive.
Cc1ccc(C)n1-c1cc([N+](=O)[O-])ccc1-n1ccnc1 was read as UBC13 inh inactive, PfG6PD inh inactive, EBNA-1 inhibitor inactive, Apaf1 inhib inactive, M18AAP inhibitor inactive and ZTA DNA inh inactive.
O=C(c1cccc(S(=O)(=O)Nc2cccc(C(F)(F)F)c2)c1)N1CCCCC1 was read as UBC13 inh inactive, PfG6PD inh inactive, EBNA-1 inhibitor inactive, Apaf1 inhib inactive, M18AAP inhibitor inactive and ZTA DNA inh inactive.
Screening CN1CCc2nc(SCC(=O)Nc3cccc(F)c3)c(C#N)c(-c3cccs3)c2C1 returned UBC13 inh inactive, PfG6PD inh inactive, EBNA-1 inhibitor inactive, Apaf1 inhib 67, M18AAP inhibitor inactive, ZTA DNA inh inactive, Apaf-1 inh conf inactive and Rh110 quench inactive.
`N#CCCn1[nH]c(-c2ccccc2)cc1=O` gave UBC13 inh inactive, PfG6PD inh inactive, EBNA-1 inhibitor inactive, Apaf1 inhib 72, M18AAP inhibitor inactive, ZTA DNA inh inactive, Apaf-1 inh conf inactive and Rh110 quench inactive.
`CN(C(=O)c1ccc(NC(=O)Cc2ccc(NC(=O)C3CCCN(C(=O)CCc4ccccc4)C3)cc2)cc1)C1CCCC1` (stereo unspecified) gave PfG6PD inh inactive.
COc1ccccc1NC(=O)c1nc[nH]c1C(=O)Nc1ccccc1OC was read as UBC13 inh inactive, PfG6PD inh inactive, EBNA-1 inhibitor inactive, Apaf1 inhib 95, M18AAP inhibitor inactive, ZTA DNA inh inactive, Apaf-1 inh conf inactive and Rh110 quench inactive.
`CCOC(=O)Nc1cccc(OCC(=O)Nc2ccc3c(c2)CCC3)c1` gave UBC13 inh inactive, PfG6PD inh inactive and Apaf1 inhib inactive.
